In article PMC2889702 (ACS chemical neuroscience, 2010):
pEC50, pIC50: −log10 of the molar value. “Also recorded” adds a separate entry of the source.

What was measured:
Format in all cases: cell-based
rat mGluR1 = rat mGluR1 (Rattus norvegicus, UniProt P23385)
Summary of the method: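 Rat mGluR1 stably expressed in BHK cells. Test compound run as a full 1:3 serial-dilution concentration–response, top final concentration 30 μM. Cells preincubated ~2.5 min with compound, then given an EC20 glutamate concentration, then EC80 glutamate 2 min later. Antagonism taken as blockade of the EC80 response. Data normalized to percent maximal glutamate response.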

human mGluR4 [1] = biological target: T1, human mGluR4 (Homo sapiens, UniProt Q14833); test: calcium mobilization potency assay; details: for fold increase in potency against hmGluR4: compared to PHCCC / (−)-PHCCC
human mGluR4 [2] = biological target: T1, human mGluR4; details: compared to (−)-PHCCC
other mGluR subtypes = test: selectivity against all of the mGluR subtypes; details: 10 μM compound
Summary of the method: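 Rat mGluR2, -3, -7, -8 and human mGluR6 were stably expressed in HEK cells coexpressing GIRK1/2. Rat mGluR5 was in HEK cells and rat mGluR1 in BHK cells. Cells received 10 μM final test compound or vehicle, then a full agonist concentration-response (glutamate; L-AP4 for mGluR7). mGluR1 instead: 1:3 compound series to 30 μM top final, EC20 then EC80 glutamate, blockade of EC80 response. Normalized to % Glu Max, triplicate.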

rat mGluR1, sequence (P23385 19-1199): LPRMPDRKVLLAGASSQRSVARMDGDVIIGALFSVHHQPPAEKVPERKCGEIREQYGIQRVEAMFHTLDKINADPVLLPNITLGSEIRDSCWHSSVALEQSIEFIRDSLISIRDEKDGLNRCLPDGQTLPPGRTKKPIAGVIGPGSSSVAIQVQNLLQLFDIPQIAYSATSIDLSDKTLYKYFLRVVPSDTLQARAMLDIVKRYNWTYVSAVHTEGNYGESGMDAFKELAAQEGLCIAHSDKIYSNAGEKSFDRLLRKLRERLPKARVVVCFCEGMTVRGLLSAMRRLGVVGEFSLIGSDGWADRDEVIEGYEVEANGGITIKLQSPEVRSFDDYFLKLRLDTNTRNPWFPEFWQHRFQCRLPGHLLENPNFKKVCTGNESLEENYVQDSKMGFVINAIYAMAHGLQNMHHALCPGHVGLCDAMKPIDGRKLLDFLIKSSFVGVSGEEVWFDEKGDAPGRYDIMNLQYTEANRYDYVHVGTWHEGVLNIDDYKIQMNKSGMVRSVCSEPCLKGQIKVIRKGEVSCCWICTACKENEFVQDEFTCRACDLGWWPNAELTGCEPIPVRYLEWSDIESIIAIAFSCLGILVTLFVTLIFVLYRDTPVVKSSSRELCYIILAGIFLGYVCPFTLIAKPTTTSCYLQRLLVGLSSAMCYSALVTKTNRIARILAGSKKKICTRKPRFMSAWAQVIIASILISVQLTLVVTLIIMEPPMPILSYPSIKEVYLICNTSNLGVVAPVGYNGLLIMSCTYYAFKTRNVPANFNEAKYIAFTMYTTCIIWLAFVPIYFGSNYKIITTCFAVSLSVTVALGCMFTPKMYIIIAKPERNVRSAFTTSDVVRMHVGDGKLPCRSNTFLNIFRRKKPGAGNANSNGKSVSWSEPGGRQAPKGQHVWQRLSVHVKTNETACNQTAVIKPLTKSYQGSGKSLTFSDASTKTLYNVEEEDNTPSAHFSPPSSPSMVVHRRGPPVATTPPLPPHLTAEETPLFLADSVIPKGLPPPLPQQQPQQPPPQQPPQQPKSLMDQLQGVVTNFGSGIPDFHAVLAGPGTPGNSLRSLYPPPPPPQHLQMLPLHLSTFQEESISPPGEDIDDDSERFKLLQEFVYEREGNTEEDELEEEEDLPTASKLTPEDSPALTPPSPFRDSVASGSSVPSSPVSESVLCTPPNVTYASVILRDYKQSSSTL
T1 sequence (Q14833 33-912): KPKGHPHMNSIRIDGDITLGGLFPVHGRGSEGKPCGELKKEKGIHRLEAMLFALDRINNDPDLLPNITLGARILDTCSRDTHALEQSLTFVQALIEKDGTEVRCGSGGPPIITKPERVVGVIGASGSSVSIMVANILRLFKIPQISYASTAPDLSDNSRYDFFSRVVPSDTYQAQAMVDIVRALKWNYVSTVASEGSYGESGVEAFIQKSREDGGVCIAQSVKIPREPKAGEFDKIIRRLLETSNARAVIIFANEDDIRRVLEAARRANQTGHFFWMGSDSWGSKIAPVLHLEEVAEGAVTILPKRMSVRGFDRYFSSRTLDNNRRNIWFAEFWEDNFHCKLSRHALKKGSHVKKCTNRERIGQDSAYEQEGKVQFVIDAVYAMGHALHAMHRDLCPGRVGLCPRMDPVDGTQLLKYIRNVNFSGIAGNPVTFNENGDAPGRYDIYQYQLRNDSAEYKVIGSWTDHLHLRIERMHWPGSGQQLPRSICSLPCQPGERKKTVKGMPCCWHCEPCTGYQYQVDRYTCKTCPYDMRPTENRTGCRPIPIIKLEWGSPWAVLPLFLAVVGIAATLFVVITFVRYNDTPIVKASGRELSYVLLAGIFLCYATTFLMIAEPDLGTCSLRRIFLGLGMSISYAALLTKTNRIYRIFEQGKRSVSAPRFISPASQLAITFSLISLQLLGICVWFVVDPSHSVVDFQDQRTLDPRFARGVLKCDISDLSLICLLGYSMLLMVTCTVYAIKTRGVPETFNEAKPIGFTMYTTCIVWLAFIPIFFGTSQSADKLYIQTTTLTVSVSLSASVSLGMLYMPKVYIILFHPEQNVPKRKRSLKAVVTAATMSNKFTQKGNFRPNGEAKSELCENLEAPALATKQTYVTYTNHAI

O=C(Nc1ccccc1)C12CC1/C(=N\O)c1ccccc1O2 (racemic) [(±)-PHCCC, PHCCC]
% Glu Max (mGluR1) (rat mGluR1; rat mGluR1, normalized to percent maximal glutamate response): 23%
pIC50 (rat mGluR1; read-out: mGluR1 IC50): 5.68

O=C(Nc1ccccn1)C12CC1/C(=N\O)c1ccccc1O2 (single isomer, unassigned; (-)) [(−)-10c]
agonist activity of compound added alone (human mGluR4 [1]; 30 μM compound alone, before glutamate addition, calcium mobilization): do not exhibit agonist activity; also recorded: only act in the presence of glutamate
agonist activity of compound added alone at higher concentrations (human mGluR4 [1]; >30 μM compound alone, data not shown): some intrinsic agonist activity
fold increase in potency against hmGluR4 (human mGluR4 [1]; listed as 10c): > 4 fold
fold increase in potency against hmGluR4 (human mGluR4 [1]; listed as (-)-10c): 4 fold
fold enhancement in efficacy (human mGluR4 [2]): 2 fold
activity against the other mGluR subtypes tested (other mGluR subtypes): devoid of activity

O=C(Nc1ccccn1)C12CC1/C(=N\O)c1ccccc1O2 (stereo not shown) [Compound 5i, (E)-7-(Hydroxyimino)-N-(pyridin-2-yl)-1,1a,7,7a-tetrahydrocyclopropa[b]chromene-1a-carboxamide]
pEC50 (human mGluR4 [1]): 6.06
mGluR1 activity (rat mGluR1; result in words, NAM=negative allosteric modulator): devoid of any mGluR1 activity
